Results taken from ChEMBL document CHEMBL1136923, “Highly potent, orally available anti-inflammatory broad-spectrum chemokine inhibitors” (J Med Chem, 2009).

What was measured:
Mus musculus [1] = test: Antiinflammatory activity in mouse assessed as inhibition of LPS-induced TNFalpha upregulation at 0.000225 mg, sc measured 2 hrs after LPS challenge; type: functional
In short: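 Murine sublethal endotoxemia: LPS given intraperitoneally, serum TNF-α measured 2 h after LPS injection. Compound vehicle 0.6% DMSO plus 1% carboxymethylcellulose (final concentrations) in sterile water.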

[2] = target: T1, C-C chemokine receptor type 1 (Homo sapiens) (UniProt P32246); test: Antagonist activity at CCR1 in human THP1 cells assessed as inhibition of CCL3-induced chemotaxis at 1000 nM after 2 hrs by microtiter format trans-well migration assay; type: functional, cell-based; conditions: THP-1
T1 sequence (whole entry): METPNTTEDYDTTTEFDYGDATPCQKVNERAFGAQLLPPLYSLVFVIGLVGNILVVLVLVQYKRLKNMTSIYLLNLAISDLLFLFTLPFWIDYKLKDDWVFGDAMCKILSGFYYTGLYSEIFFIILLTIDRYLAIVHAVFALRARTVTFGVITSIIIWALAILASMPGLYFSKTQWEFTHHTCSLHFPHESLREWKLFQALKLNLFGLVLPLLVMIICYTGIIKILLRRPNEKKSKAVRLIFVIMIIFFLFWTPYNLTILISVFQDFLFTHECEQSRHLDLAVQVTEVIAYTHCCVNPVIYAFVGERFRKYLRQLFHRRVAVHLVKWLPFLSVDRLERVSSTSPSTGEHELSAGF
In short: (§1)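 Microtiter trans-well migration assay in Gey's balanced salt solution with 1 mg/mL endotoxin-free BSA, no fetal calf serum. Migration ran 2 h at 37 °C. Compounds dissolved in DMSO and added to both top and bottom compartments, final DMSO 1%.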

[3] = Antagonist activity at Interleukin-8 receptor in human PMNC assessed as inhibition of CXCL8-induced chemotaxis at 10 nM after 2 hrs by microtiter format trans-well migration assay; type: functional; in short: as §1
[4] = Antagonist activity at Interleukin-8 receptor in human PMNC assessed as inhibition of CXCL8-induced chemotaxis at 1000 nM after 2 hrs by microtiter format trans-well migration assay; type: functional; in short: as §1
Mus musculus [5] = test: Antiinflammatory activity in mouse assessed as inhibition of LPS-induced TNFalpha upregulation at 0.0025 mg, po measured 2 hrs after LPS challenge; type: functional
In short: (§2)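 Murine sublethal endotoxemia: LPS given intraperitoneally, with serum TNF-α measured 2 h after the LPS injection as the end point. Compound was given subcutaneously or orally. Vehicle was 0.6% DMSO and 1% carboxymethylcellulose (final concentrations) in sterile water. Effect is reported as % relative to control.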

Mus musculus [6] = test: Antiinflammatory activity in mouse assessed as inhibition of LPS-induced TNFalpha upregulation at 0.0075 mg, po measured 2 hrs after LPS challenge; type: functional; in short: as §2
[7] = target: T2, C5a anaphylatoxin chemotactic receptor 1 (Homo sapiens) (UniProt P21730); test: Antagonist activity at C5a receptor in human PMNC assessed as inhibition of C5a-induced chemotaxis at 1 nM after 2 hrs by microtiter format trans-well migration assay; type: functional; in short: as §1
T2 sequence (whole entry): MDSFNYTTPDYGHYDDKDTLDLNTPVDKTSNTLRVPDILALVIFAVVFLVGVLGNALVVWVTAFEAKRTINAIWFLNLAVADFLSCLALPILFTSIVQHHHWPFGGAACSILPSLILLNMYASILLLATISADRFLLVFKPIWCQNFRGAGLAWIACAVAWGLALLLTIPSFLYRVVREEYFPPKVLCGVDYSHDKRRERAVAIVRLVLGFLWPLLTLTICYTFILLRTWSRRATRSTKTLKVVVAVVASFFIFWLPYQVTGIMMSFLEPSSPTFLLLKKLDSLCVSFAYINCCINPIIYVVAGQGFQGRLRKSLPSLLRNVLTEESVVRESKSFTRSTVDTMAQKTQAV

Mus musculus [8] = test: Antiinflammatory activity in mouse assessed as inhibition of LPS-induced TNFalpha upregulation at 0.0075 mg, sc measured 2 hrs after LPS challenge; type: functional; in short: as §2
THP-1 [9] = test: Endogenous chemoattractant activity at human THP1 cells assessed as cell migration at 1 nM after 2 hrs by microtiter format trans-well migration assay; type: functional
Mus musculus [10] = test: Antiinflammatory activity in sc dosed mouse assessed as inhibition of LPS-induced TNFalpha upregulation measured 2 hrs after LPS challenge relative to control; type: functional
In short: (§3)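 Murine sublethal LPS endotoxemia screen. LPS is injected intraperitoneally and serum TNF-α is measured 2 h later as the end point. Compound is given subcutaneously or orally in a vehicle of 0.6% DMSO plus 1% carboxymethylcellulose (final concentrations) in sterile water. Values are % relative to control.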

THP-1 [11] = test: Endogenous chemoattractant activity at human THP1 cells assessed as cell migration at 1 uM after 2 hrs by microtiter format trans-well migration assay; type: functional
[12] = Antagonist activity at Interleukin-8 receptor in human PMNC assessed as inhibition of CXCL8-induced chemotaxis at 0.1 nM after 2 hrs by microtiter format trans-well migration assay; type: functional; in short: as §1
[13] = target: T1, C-C chemokine receptor type 1 (Homo sapiens); test: Antagonist activity at CCR1 in human THP1 cells assessed as inhibition of CCL3-induced chemotaxis at 1 nM after 2 hrs by microtiter format trans-well migration assay; type: functional, cell-based; conditions: THP-1; in short: as §1
[14] = Fractional bioavailability in Sprague-Dawley rat at 3 mg/kg, po administered as single dose; type: ADME, organism-based; conditions: in vivo
In short: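 Male Sprague-Dawley rats, three per compound, receive a single oral dose by gavage in 1% carboxymethylcellulose in 0.9% saline, with food and water ad libitum. Plasma is sampled from 5 to 480 min and drug is quantified by positive-mode LC/MS/MS after acetonitrile/formic acid extraction. The lower limit of quantitation is about 2 ng/mL. Exposure is AUC(0→t) by the linear/log trapezoidal rule, and F is oral fractional bioavailability.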

Mus musculus [15] = test: Antiinflammatory activity in mouse assessed as inhibition of LPS-induced TNFalpha upregulation at 830 pg, sc measured 2 hrs after LPS challenge; type: functional; in short: as §3
[16] = target: T1, C-C chemokine receptor type 1 (Homo sapiens); test: Antagonist activity at CCR1 in human THP1 cells assessed as inhibition of CCL3-induced chemotaxis at 100 nM after 2 hrs by microtiter format trans-well migration assay; type: functional, cell-based; conditions: THP-1; in short: as §1
Mus musculus [17] = test: Antiinflammatory activity in mouse assessed as inhibition of LPS-induced TNFalpha upregulation at 0.075 mg, po measured 2 hrs after LPS challenge; type: functional; in short: as §2
[18] = target: C-C chemokine receptor type 5 (Homo sapiens) (UniProt P51681); test: Antagonist activity at CCR5 in human THP1 cells assessed as inhibition of CCL5-induced chemotaxis at 1 nM after 2 hrs by microtiter format trans-well migration assay; type: functional, cell-based; conditions: THP-1; in short: as §1
[19] = target: T2, C5a anaphylatoxin chemotactic receptor 1 (Homo sapiens); test: Antagonist activity at C5a receptor in human PMNC assessed as inhibition of C5a-induced chemotaxis after 2 hrs by microtiter format trans-well migration assay; type: functional; in short: as §1
[20] = target: C-X-C chemokine receptor type 4 (Homo sapiens) (UniProt P61073); test: Antagonist activity at CXCR4 in human THP1 cells assessed as inhibition of CXCL12-induced chemotaxis at 0.1 nM after 2 hrs by microtiter format trans-well migration assay; type: functional, cell-based; conditions: THP-1; in short: as §1
Sequence of C-X-C chemokine receptor type 4 (Homo sapiens) (P61073 whole entry): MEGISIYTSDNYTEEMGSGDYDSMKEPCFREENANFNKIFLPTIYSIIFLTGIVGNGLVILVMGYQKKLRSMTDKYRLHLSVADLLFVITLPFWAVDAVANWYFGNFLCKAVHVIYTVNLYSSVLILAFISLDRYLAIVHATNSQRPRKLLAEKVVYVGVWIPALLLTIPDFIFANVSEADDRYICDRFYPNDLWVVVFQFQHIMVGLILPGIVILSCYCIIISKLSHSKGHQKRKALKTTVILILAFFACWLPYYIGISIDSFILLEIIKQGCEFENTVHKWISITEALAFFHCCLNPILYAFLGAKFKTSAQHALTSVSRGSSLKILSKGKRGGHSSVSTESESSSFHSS

Sequence of C-C chemokine receptor type 5 (Homo sapiens) (P51681 whole entry, looked up): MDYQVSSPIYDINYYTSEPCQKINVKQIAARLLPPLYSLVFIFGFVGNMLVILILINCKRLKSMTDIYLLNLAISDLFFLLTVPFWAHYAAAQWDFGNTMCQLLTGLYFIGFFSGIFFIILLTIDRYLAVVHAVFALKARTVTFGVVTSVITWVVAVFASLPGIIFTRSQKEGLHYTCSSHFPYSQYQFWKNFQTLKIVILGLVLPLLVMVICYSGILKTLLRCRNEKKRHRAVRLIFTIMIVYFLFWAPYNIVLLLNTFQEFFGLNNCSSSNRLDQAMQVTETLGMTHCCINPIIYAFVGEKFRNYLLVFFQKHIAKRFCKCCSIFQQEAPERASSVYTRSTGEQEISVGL

In the case of `CCCCCCCCCCC(C)(C)C(=O)N[C@H]1CCCCNC1=O`, the “inhibition (INH)” value (Mus musculus [1]) is reported as 68%, the inhibition [2] is reported as 99.5% and the inhibition at 0.01 µM [3] is reported as 121%. The inhibition at 1 µM [4] was 122%, the “inhibition (INH)” value (Mus musculus [5]) was 0% and the “inhibition (INH)” value (Mus musculus [6]) was 12%. For the same compound, the inhibition [7] was 17.5%, the “inhibition (INH)” value (Mus musculus [8]) was 63% and the Activity (THP-1 [9]) was 4335%. For the same compound, the “inhibition (INH)” value (Mus musculus [10]) was 70%, the Activity (THP-1 [11]) was 4626% and the inhibition at 0.0001 µM [12] was 12.5%. For the same compound, the inhibition [13] was 92.5%, the bioavailability [14] was 16% and the “inhibition (INH)” value (Mus musculus [15]) was 18%. For the same compound, the inhibition [16] was 95%, the “inhibition (INH)” value (Mus musculus [17]) was 80% and the inhibition [18] was 56%. It also gave an ED50 [19] greater than 1000 nM and an inhibition [20] of 13%.
